# Measurements published in paper PMC3206162 (The international journal of biochemistry & cell biology, 2011).
# Like-named read-outs stand apart in the source and are kept apart here. No end group written: not given here.
# Experiments:
# [1] = tested on: LEC; test: RTCA E-plate LEC adhesion assay; format: cell-based, human; settings: read-out: IC50 LEC adhesion; cell index at 1 h; 100, 33, 11, 3.7, 1.2μM
# Method in brief: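 LEC seeded at 25,000 cells/well in EGM-2MV medium onto E-plate wells already holding peptide, so the cells dilute the peptide to its final concentration. Plate equilibrated 30 min at room temperature, then loaded into the RTCA system. Cell index analysed at 1 h as the adhesion read-out.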
# [2] = tested on: LEC; settings: 20 h
# [3] = tested on: HUVEC; format: cell-based, human; settings: 72 h
# [4] = tested on: MEC; format: cell-based, human; settings: 72 h
# [5] = tested on: LEC; format: cell-based, human; settings: 72 h
# [6] = tested on: HUVEC; test: CytoTox-ONE LDH release cytotoxicity assay on HUVEC; settings: 10μM peptide, 72 h
# [7] = tested on: cell apoptosis; settings: cited from earlier work
# [8] = tested on: MEC; test: CytoTox-ONE LDH release cytotoxicity assay on MEC; settings: 72 h, complete media control = 100%; for LDH level, MEC: 10μM peptide; for LDH activity compared to the control, MEC: 100μM peptide
# [9] = tested on: LEC; test: CytoTox-ONE LDH release cytotoxicity assay on LEC; settings: 72 h, complete media control = 100%
# [10] = tested on: LEC
molecule,measurement,setting,value
LLRSSLILLQGSWF [SP5031],IC50,[1],24.2 µM
same,IC50,[2],25.1 µM
same,IC50,[3],96.9 ± 34.3 µM
same,IC50,[4],83.4 ± 21.9 µM
same,IC50,[5],158 ± 122 µM
LLRLLLLIESWLE [SP5030],"cytotoxic (LDH) activity, HUVEC",[6],significant cytotoxic activity
same,IC50,[4],93.2 ± 42.3 µM
LLHISLLLIESRLE [SP5032],"cytotoxic (LDH) activity, HUVEC",[6],significant cytotoxic activity
same,IC50,[4],80.1 ± 47.9 µM
"LLRISLLLIQSWLE [tilted PRL peptide, reference compound]",cell apoptosis,"[7]; ref Nguyen et al., 2006",led to cell apoptosis
LMRKSQILISSWF [SP5028],IC50,[3],58.2 ± 35.2 µM
same,"LDH level, MEC",[8],more than 150%
same,"LDH activity compared to the control, MEC",[8],more than 200%
RLRLLTLQSWLL [SP5001],IC50,[3],50.7 ± 31.8 µM
same,IC50,[4],52.4 ± 27.8 µM
same,"LDH activity compared to the control, LEC",[9],significant LDH activity
same,"LDH level, MEC",[8],more than 150%
same,"LDH activity compared to the control, MEC",[8],more than 200%
LLRISLLLIESWLE [SP5033],IC50,[4],81.1 ± 37.2 µM
same,"LDH activity compared to the control, LEC",[10],significant LDH activity
"PRL protein: prolactin (PRL) protein (protein, UniProt P01236 29-227, looked up) Prolactin: LPICPGGAARCQVTLRDLFDRAVVLSHYIHNLSSEMFSEFDKRYTHGRGFITKAINSCHTSSLATPEDKEQAQQMNQKDFLSLIVSILRSWNEPLYHLVTEVRGMQEAPEAILSKAVEIEEQTKRLLEGMELIVSQVHPETKENEIYPVWSGLPSLQMADEESRLSAYYNLLHCLRRDSHKIDNYLKLLKCRIIHNNNC",apoptosis in a prostate cancer model,"[7]; prostate cancer model, ref Giuffrida et al., 2010",induced apoptosis
